Columns and labels:
Type in all cases: functional, organism-based
[1] = test system: Mycolicibacterium smegmatis; assay: Concentration for complete inhibition of growth against rifampicin resistant Mycobacterium smegmatis 607 strain in vitro; Precipitation
Summary of the method: (§1)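 M. smegmatis ATCC607-derived strains (one of three used, including a dapsone-sensitive one) were grown in modified Kirchner's medium with 0.5% Tween 80, inoculated with 10^5 viable cells. Drugs were added in DMSO (2% final). Roller tubes were incubated at 37 °C for 72 h. Growth was read as spectrophotometric transmission.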

[2] = test system: Mycolicibacterium smegmatis; assay: Concentration for 100% inhibition of growth of dapsone sensitive Mycobacterium smegmatis 607 strain in vitro; summary of the method: as §1
[3] = test system: Mycolicibacterium smegmatis; assay: Concentration for complete inhibition of growth against clofazimine resistant Mycobacterium smegmatis 607 strain in vitro; Precipitation
Summary of the method: (§2)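 Strain: 20× step-up clofazimine-resistant mutant of M. smegmatis ATCC607. 10^5 viable cells inoculated into modified Kirchner's medium with 0.5% Tween 80. Drugs were added in DMSO (2% final in all tubes). Roller tubes were incubated at 37 °C for 72 h. Growth was read as optical transmission in a spectrophotometer.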

[4] = test system: Mycolicibacterium smegmatis; assay: 100% inhibition of growth of rifampicin resistant Mycobacterium smegmatis 607 strain in vitro; summary of the method: as §1
[5] = test system: Mycolicibacterium smegmatis; assay: 100% inhibition of growth of clofazimine resistant Mycobacterium smegmatis 607 strain in vitro; summary of the method: as §2

Row | Structure (SMILES) | Concentration [1] [µg/mL] | Concentration [2] [µg/mL] | Concentration [3] [µg/mL] | Concentration [4] [µg/mL] | Concentration [5] [µg/mL]
1 | CCOc1ccc(Nc2cc3nc4ccccc4n(-c4ccc(OCC)cc4)c-3cc2=N)cc1 | 50 | 6 | 100 | – | –
2 | c1ccc(Nc2cc3nc4ccccc4n(-c4ccccc4)c-3c/c2=N\CCN2CCOCC2)cc1 | – | 2 | – | 2 | 10
3 | c1ccc(Nc2cc3nc4ccccc4n(-c4ccccc4)c-3c/c2=N\CCCNC2CCCCC2)cc1 | – | 0.2 | – | 0.2 | 0.6
4 | CCN(CC)CCCC(C)/N=c1\cc2n(-c3ccc(Cl)cc3)c3ccccc3nc-2cc1Nc1ccc(Cl)cc1 (centres undefined) | – | 0.2 | – | 0.2 | 2
5 | N=c1cc2n(-c3ccc(Cl)cc3)c3ccccc3nc-2cc1Nc1ccc(Cl)cc1 | – | 3 | – | 3 | 40
6 | CCCC/N=c1\cc2n(-c3ccccc3)c3ccccc3nc-2cc1Nc1ccccc1 | – | 3 | – | 3 | 20
7 | Clc1ccc(Nc2cc3nc4ccccc4n(-c4ccc(Cl)cc4)c-3c/c2=N\C2CCCCC2)cc1 | – | 2 | – | 1 | 20
8 | c1ccc(Nc2cc3nc4ccccc4n(-c4ccccc4)c-3c/c2=N\CC2CCNCC2)cc1 | – | 0.3 | – | 0.3 | 0.6
9 | CCN(CC)CCCC(C)/N=c1\cc2n(-c3ccccc3)c3ccccc3nc-2cc1Nc1ccccc1 (centres undefined) | – | 0.3 | – | 0.4 | 2
10 | Clc1ccc(Nc2cc3nc4ccccc4n(-c4ccc(Cl)cc4)c-3c/c2=N\CCCN2CCOCC2)cc1 | – | 0.5 | – | 0.4 | 12
11 | CCC/N=c1\cc2n(-c3ccc(Cl)cc3)c3ccccc3nc-2cc1Nc1ccc(Cl)cc1 | – | 3 | – | 3 | 100
12 | CNCCC/N=c1\cc2n(-c3ccc(Cl)cc3)c3ccccc3nc-2cc1Nc1ccc(Cl)cc1 | – | 0.2 | – | 0.3 | 0.6
13 | COC(C/N=c1\cc2n(-c3ccccc3)c3ccccc3nc-2cc1Nc1ccccc1)OC | – | 4 | – | 4 | 100
14 | CCN(CC)CC/N=c1\cc2n(-c3ccc(C)cc3)c3ccccc3nc-2cc1Nc1ccc(C)cc1 | – | 0.5 | – | 0.5 | 3
15 | c1ccc(Nc2cc3nc4ccccc4n(-c4ccccc4)c-3c/c2=N\CCN2CCCCC2)cc1 | – | 0.4 | – | 0.4 | 2
16 | CCN(CC)CC/N=c1\cc2n(-c3ccc(Cl)cc3)c3ccccc3nc-2cc1Nc1ccc(Cl)cc1 | – | 0.6 | – | 0.6 | 12
17 | Clc1ccc(Nc2cc3nc4ccccc4n(-c4ccc(Cl)cc4)c-3c/c2=N\CCN2CCOCC2)cc1 | – | 1 | – | 1 | 20
18 | NCCCC/N=c1\cc2n(-c3ccc(Cl)cc3)c3ccccc3nc-2cc1Nc1ccc(Cl)cc1 | – | 0.2 | – | 0.3 | 0.5
19 | CCCC/N=c1\cc2n(-c3ccccc3)c3ccc(Cl)cc3nc-2cc1Nc1ccccc1 | – | 2 | – | 3 | 100
20 | CC(C)/N=c1\cc2n(-c3ccc(Cl)cc3)c3ccccc3nc-2cc1Nc1ccc(Cl)cc1 | – | 1.5 | – | 0.5 | 30
21 | c1ccc(Nc2cc3nc4ccccc4n(-c4ccccc4)c-3c/c2=N\CCCN2CCCC2)cc1 | – | 0.2 | – | 0.2 | 0.6
22 | Cc1ccc(Nc2cc3nc4ccccc4n(-c4ccc(C)cc4)c-3c/c2=N\CCCNC2CCCCC2)cc1 | – | 0.2 | – | 0.2 | 0.5
23 | O=C1CCCN1CCC/N=c1\cc2n(-c3ccc(Cl)cc3)c3ccccc3nc-2cc1Nc1ccc(Cl)cc1 | – | 2 | – | 2 | 20
24 | Clc1ccc(Nc2cc3nc4ccccc4n(-c4ccc(Cl)cc4)c-3c/c2=N\CC2CCCCC2)cc1 | – | 3 | – | 3 | 100

Row | Structure (SMILES) | Concentration [1] [µg/mL] | Concentration [2] [µg/mL] | Concentration [3] [µg/mL] | Concentration [4] [µg/mL] | Concentration [5] [µg/mL]
25 | OCCCN1CCN(CCC/N=c2\cc3n(-c4ccc(Cl)cc4)c4ccccc4nc-3cc2Nc2ccc(Cl)cc2)CC1 | – | 0.6 | – | 0.5 | 2
26 | Clc1ccc(Nc2cc3nc4ccccc4n(-c4ccc(Cl)cc4)c-3c/c2=N\CCCN2CCCC2)cc1 | – | 0.3 | – | 0.3 | 0.8
27 | CCCC/N=c1\cc2n(-c3ccc(Cl)cc3)c3ccccc3nc-2cc1Nc1ccc(Cl)cc1 | – | 3 | – | 3 | 100
28 | CC1(C)CC(/N=c2\cc3n(-c4ccc(Cl)cc4)c4ccccc4nc-3cc2Nc2ccc(Cl)cc2)CC(C)(C)N1 | – | 0.2 | – | 0.5 | 2
29 | OCCNCC/N=c1\cc2n(-c3ccccc3)c3ccc(Cl)cc3nc-2cc1Nc1ccccc1 | – | 5 | – | 10 | 20
30 | OCCC/N=c1\cc2n(-c3ccc(Cl)cc3)c3ccccc3nc-2cc1Nc1ccc(Cl)cc1 | – | 2 | – | 2 | 10
31 | Clc1ccc(Nc2cc3nc4ccccc4n(-c4ccc(Cl)cc4)c-3c/c2=N\C2CCCC2)cc1 | – | 3 | – | 3 | 20
32 | Clc1ccc(Nc2cc3nc4ccccc4n(-c4ccc(Cl)cc4)c-3c/c2=N\CCN2CCCCC2)cc1 | – | 0.4 | – | 0.5 | 10
33 | CCN1CCCC(/N=c2\cc3n(-c4ccccc4)c4ccccc4nc-3cc2Nc2ccccc2)C1 (centres undefined) | – | 0.4 | – | 0.6 | 6
34 | CC/N=c1\cc2n(-c3ccccc3)c3ccccc3nc-2cc1Nc1ccccc1 | – | 3 | – | 3 | 20
35 | OCC/N=c1\cc2n(-c3ccccc3)c3ccccc3nc-2cc1Nc1ccccc1 | – | 3 | – | 5 | 20
36 | CC1CCC(/N=c2\cc3n(-c4ccccc4)c4ccccc4nc-3cc2Nc2ccccc2)CC1 (centres undefined) | – | 6 | – | 8 | 100
37 | CCC(CO)/N=c1\cc2n(-c3ccc(Cl)cc3)c3ccccc3nc-2cc1Nc1ccc(Cl)cc1 (centres undefined) | – | 2 | – | 10 | 100
38 | CC1CCCCN1CCC/N=c1\cc2n(-c3ccccc3)c3ccccc3nc-2cc1Nc1ccccc1 (centres undefined) | – | 0.3 | – | 0.3 | 2
39 | CCOc1ccc(Nc2cc3nc4ccccc4n(-c4ccc(OCC)cc4)c-3c/c2=N\CC(C)C)cc1 | – | 4 | – | 4 | 100
40 | c1ccc(Nc2cc3nc4ccccc4n(-c4ccccc4)c-3c/c2=N\CCCN2CCOCC2)cc1 | – | 1 | – | 0.8 | 6
41 | Clc1ccc2c(c1)nc1cc(Nc3ccccc3)/c(=N/CC3CCNCC3)cc-1n2-c1ccccc1 | – | 0.2 | – | 0.4 | 1
42 | Clc1ccc(Nc2cc3nc4ccccc4n(-c4ccc(Cl)cc4)c-3c/c2=N\CCN2CCCC2)cc1 | – | 0.5 | – | 0.5 | 10
43 | OCCN(CCO)CCC/N=c1\cc2n(-c3ccc(Cl)cc3)c3ccccc3nc-2cc1Nc1ccc(Cl)cc1 | – | 0.6 | – | 1 | 3
44 | OC1CCC(/N=c2\cc3n(-c4ccc(Cl)cc4)c4ccccc4nc-3cc2Nc2ccc(Cl)cc2)CC1 (centres undefined) | – | 2 | – | 4 | 30
45 | Clc1ccc2c(c1)nc1cc(Nc3ccccc3)/c(=N/CCN3CCOCC3)cc-1n2-c1ccccc1 | – | 1 | – | 1.5 | 50
46 | NCCCCC/N=c1\cc2n(-c3ccc(Cl)cc3)c3ccccc3nc-2cc1Nc1ccc(Cl)cc1 | – | 0.2 | – | 0.3 | 0.5
47 | CCC(CO)/N=c1\cc2n(-c3ccccc3)c3ccccc3nc-2cc1Nc1ccccc1 (centres undefined) | – | 2 | – | 30 | 100
48 | CCC/N=c1\cc2n(-c3ccccc3)c3ccccc3nc-2cc1Nc1ccccc1 | – | 2 | – | 3 | 20
